Results reported in article PMC7869845 (ACS catalysis, 2020).

How the values were obtained:
[1] = test system: TamI double mutant (alanine substitutions at Leu295 and Thr299); test: End-point assay, TamI Leu295/Thr299 alanine double mutant; assay type: biochemical, Streptomyces sp. 307-9
Outline: (§1)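 Site-directed mutants expressed in E. coli BL21(DE3). Reactions in phosphate buffer (50 mM NaH2PO4, pH 7.4, EDTA, dithioerythritol, 10% glycerol) held 500 μM tirandamycin substrate, 2 μM TamI, spinach ferredoxin, 2 μM ferredoxin-NADP+ reductase, and G6P/G6PDH NADPH regeneration. Incubated 3 h at 30 °C, extracted with CHCl3, then C18 reverse-phase HPLC with UV at 354 nm. Run in triplicate.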

[2] = test system: TamI S397A, T398A, V185A, P43A/V44A variants; assay type: biochemical, Streptomyces sp. 307-9; conditions: end-point assay, TirC to TirE conversion
[3] = test system: TamI-RhFRED fusion protein; conditions: first oxidation of 1, second oxidation of 3, final oxidation of 4; cited from earlier work
TamI L399A/I400A [4] = test: End-point assay, TamI L399A/I400A; assay type: biochemical, Streptomyces sp. 307-9
Outline: as §1

TamI F92A [5] = test: Spectrophotometric substrate binding assay, TamI F92A; set-up: species or system Streptomyces sp. 307-9
Outline: (§2)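 Active P450 was quantified by CO-difference spectra (ε450-490 = 91 mM−1cm−1). Enzyme at 1 μM final in storage buffer was titrated aerobically at room temperature with tirandamycin C from DMSO stocks until saturated. Difference spectra were recorded at 365–429 nm, and peak-minus-trough ΔA was plotted against concentration. Kd came from quadratic tight-binding or hyperbolic fits, averaged over triplicate titrations.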

TamI F92A [6] = test: End-point assay, TamI F92A; assay type: biochemical, Streptomyces sp. 307-9
Outline: as §1

TamI L101V/H102S = test: End-point assay, TamI L101V/H102S; assay type: biochemical, Streptomyces sp. 307-9; conditions: no change in product profile
Outline: as §1

TamI L399A/I400A [7] = test: Spectrophotometric substrate binding assay, TamI L399A/I400A; set-up: species or system Streptomyces sp. 307-9
Outline: as §2

Row | Structure (SMILES) | ability to convert substrate to 2 [1] | product profile or abundance compared to wild type TamI [2] | kcat [3] [s⁻¹] | catalytic activity (TamI L399A/I400A [4]) | spectral shift on substrate addition (TamI F92A [5]) | catalytic activity (TamI F92A [6]) | TirC to TirE conversion (TamI L101V/H102S) | spectral shift on substrate addition (TamI L399A/I400A [7])
1 | CC1=CC[C@H]2O[C@]1(C)O[C@H]([C@H](C)/C=C(C)/C=C/C(O)=C1/C(=O)CNC1=O)[C@H]2C [compound 1, tirandamycin C] | wild type activity | no evident changes in product profile or abundance | 0.675 | significantly reduced activity | no shift | complete loss of catalytic activity | significant decrease | no shift
2 | CC1=CC(=O)[C@H]2O[C@]1(C)O[C@H]([C@H](C)/C=C(C)/C=C/C(O)=C1/C(=O)CNC1=O)[C@H]2C [compound 3, tirandamycin D] | – | – | 1.4 | – | – | – | – | –
3 | CC(/C=C/C(O)=C1/C(=O)CNC1=O)=C\[C@@H](C)[C@H]1O[C@@]2(C)O[C@H](C(=O)[C@H]3O[C@]32C)[C@@H]1C [compound 4, tirandamycin A] | – | – | 0.00183 | – | – | – | – | –
